Assay results as given in ChEMBL document CHEMBL1143171, “Structure-activity studies on 1,3-dioxane-2-carboxylic acid derivatives, a novel class of subtype-selective peroxisome proliferator-activated receptor alpha (PPARalpha) agonists” (Bioorg Med Chem, 2008).
Each block holds one molecule with its values, some of them ahead of it.

Columns and labels:
[1] = molecular target: T1, Peroxisome proliferator-activated receptor alpha (Homo sapiens, UniProt Q07869); assay: Agonist activity at human PPARalpha expressed in CV1 cells by transactivation assay; type: functional, cell-based, CV-1
T1 sequence (Q07869 whole entry): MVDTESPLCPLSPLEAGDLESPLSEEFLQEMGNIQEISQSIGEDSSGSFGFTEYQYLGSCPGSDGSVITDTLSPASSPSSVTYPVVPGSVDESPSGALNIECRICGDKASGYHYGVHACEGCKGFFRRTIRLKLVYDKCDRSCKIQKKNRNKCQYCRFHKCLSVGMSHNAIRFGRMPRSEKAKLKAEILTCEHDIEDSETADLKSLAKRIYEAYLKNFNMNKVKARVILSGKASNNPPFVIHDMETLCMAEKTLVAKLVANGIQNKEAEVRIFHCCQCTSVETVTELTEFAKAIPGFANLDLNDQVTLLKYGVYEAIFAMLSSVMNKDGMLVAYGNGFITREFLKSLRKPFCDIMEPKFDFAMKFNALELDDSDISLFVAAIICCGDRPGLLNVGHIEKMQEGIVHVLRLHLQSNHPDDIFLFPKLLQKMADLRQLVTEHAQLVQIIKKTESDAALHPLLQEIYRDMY

[2] = molecular target: T2, Peroxisome proliferator-activated receptor gamma (Homo sapiens) (UniProt P37231); assay: Agonist activity at human PPARgamma expressed in CV1 cells at 10 uM by transactivation assay; type: functional, cell-based; conditions: CV-1
T2 sequence (whole entry): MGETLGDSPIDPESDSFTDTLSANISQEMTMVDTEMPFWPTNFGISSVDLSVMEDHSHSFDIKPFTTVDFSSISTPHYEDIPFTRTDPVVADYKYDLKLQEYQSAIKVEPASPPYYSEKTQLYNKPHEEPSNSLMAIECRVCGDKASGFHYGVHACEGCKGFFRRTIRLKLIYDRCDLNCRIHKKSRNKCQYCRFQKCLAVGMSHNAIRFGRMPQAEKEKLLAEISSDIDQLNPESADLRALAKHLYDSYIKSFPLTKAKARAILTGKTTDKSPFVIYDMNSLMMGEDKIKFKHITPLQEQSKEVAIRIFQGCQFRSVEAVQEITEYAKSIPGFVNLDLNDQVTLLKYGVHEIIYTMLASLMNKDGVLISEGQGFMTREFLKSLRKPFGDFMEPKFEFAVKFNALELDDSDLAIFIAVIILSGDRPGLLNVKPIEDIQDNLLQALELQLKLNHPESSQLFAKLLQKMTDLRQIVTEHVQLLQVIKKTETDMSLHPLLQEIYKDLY
Summary of the method: (§1)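 Human full-length PPAR subtype (pSG5) cotransfected into CV-1 cells with a PPRE (rat acyl-CoA oxidase, ×3)–TK firefly luciferase reporter and a Renilla TK control. Cells were cultured in DMEM/10% FBS at 37 °C under 5% CO2, then exposed to compound at 10 µM (0.1% DMSO final) for 48 h. The dual-luciferase read-out is given as a percentage of the positive control's maximum activity (n = 2).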

[3] = molecular target: T3, Peroxisome proliferator-activated receptor delta (Homo sapiens) (UniProt Q03181); assay: Agonist activity at human PPARdelta expressed in CV1 cells at 10 uM by transactivation assay; type: functional, cell-based; conditions: CV-1; summary of the method: as §1
T3 sequence (whole entry): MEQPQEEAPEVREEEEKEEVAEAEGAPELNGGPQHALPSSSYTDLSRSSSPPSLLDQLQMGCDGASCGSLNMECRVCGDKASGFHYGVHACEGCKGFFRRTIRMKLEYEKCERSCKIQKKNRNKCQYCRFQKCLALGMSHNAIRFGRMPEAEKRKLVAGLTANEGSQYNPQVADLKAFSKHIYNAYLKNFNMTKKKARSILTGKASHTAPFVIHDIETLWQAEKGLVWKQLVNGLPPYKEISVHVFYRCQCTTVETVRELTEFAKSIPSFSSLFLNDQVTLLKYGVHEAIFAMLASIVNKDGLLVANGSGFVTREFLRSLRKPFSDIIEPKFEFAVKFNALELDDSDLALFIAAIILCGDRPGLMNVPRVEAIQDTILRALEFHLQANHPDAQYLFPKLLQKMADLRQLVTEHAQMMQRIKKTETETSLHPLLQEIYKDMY

[4] = molecular target: T4, Peroxisome proliferator-activated receptor delta (Homo sapiens, UniProt Q03181); assay: Agonist activity at human PPARdelta expressed in CV1 cells by transactivation assay; type: functional, cell-based, CV-1
T4 sequence (Q03181 whole entry): T3 sequence (whole entry)

[5] = system: Mus musculus; assay: Hypolipidemic effect on diabetic KK-Ay mouse assessed as reduction of plasma triglyceride level at 300 mg/kg/day, po after 4 days; type: functional; design: scale not given: the % may be the effect or the level left
Summary of the method: (§2)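 Male KK-Ay mice, 10 weeks old and fed chow ad libitum, were dosed orally once daily for 4 days (n = 5) with suspensions in 0.5% methylcellulose. On the day after the last dose, nonfasted tail-vein plasma was assayed enzymatically for TG and glucose. Vena cava plasma taken under pentobarbital had lipoprotein cholesterol measured by HPLC with on-line enzymatic detection. Values are % change of the group mean from vehicle controls.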

[6] = system: Mus musculus; assay: Hypoglycemic effect on diabetic KK-Ay mouse assessed as reduction of plasma glucose level at 300 mg/kg/day, po after 4 days; type: functional; design: scale not given: the % may be the effect or the level left; summary of the method: as §2
[7] = system: Mus musculus; assay: Hypolipidemic effect on diabetic KK-Ay mouse assessed as reduction of plasma VLDL cholesterol level at 300 mg/kg/day, po after 4 days; type: functional; design: scale not given: the % may be the effect or the level left; summary of the method: as §2
[8] = system: Mus musculus; assay: Hypolipidemic effect on diabetic KK-Ay mouse assessed as increase in plasma HDL cholesterol level at 300 mg/kg/day, po after 4 days; type: functional; summary of the method: as §2
[9] = molecular target: T5, Peroxisome proliferator-activated receptor gamma (Homo sapiens, UniProt P37231); assay: Agonist activity at human PPARgamma expressed in CV1 cells by transactivation assay; type: functional, cell-based, CV-1
T5 sequence (P37231 whole entry): T2 sequence (whole entry)

[10] = molecular target: T6, Peroxisome proliferator-activated receptor alpha (Mus musculus, UniProt P23204); assay: Agonist activity at mouse PPARalpha expressed in CV1 cells by transactivation assay; type: functional, cell-based, CV-1
T6 sequence (P23204 whole entry): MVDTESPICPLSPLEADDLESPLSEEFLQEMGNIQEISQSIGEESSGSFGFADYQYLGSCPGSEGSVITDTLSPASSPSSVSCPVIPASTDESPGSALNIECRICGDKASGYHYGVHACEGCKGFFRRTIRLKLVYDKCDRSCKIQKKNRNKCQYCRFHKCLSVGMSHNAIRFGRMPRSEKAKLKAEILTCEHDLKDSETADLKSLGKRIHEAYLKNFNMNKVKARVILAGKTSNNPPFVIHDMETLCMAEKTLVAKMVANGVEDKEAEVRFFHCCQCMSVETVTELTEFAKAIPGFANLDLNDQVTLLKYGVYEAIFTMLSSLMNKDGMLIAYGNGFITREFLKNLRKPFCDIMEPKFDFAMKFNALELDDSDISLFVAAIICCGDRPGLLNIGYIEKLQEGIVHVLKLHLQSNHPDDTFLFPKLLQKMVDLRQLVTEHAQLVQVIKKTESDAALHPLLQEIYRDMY

[11] = system: Mus musculus; assay: Hypoglycemic effect on diabetic KK-Ay mouse assessed as reduction of plasma glucose level at 1 mg/kg/day, po after 4 days; type: functional; design: scale not given: the % may be the effect or the level left; summary of the method: as §2
[12] = system: Mus musculus; assay: Hypolipidemic effect on diabetic KK-Ay mouse assessed as reduction of plasma VLDL cholesterol level at 1 mg/kg/day, po after 4 days; type: functional; design: scale not given: the % may be the effect or the level left; summary of the method: as §2
[13] = system: Mus musculus; assay: Hypolipidemic effect on diabetic KK-Ay mouse assessed as increase in plasma HDL cholesterol level at 1 mg/kg/day, po after 4 days; type: functional; summary of the method: as §2
[14] = molecular target: T7, Peroxisome proliferator-activated receptor gamma (Mus musculus, UniProt P37238); assay: Agonist activity at mouse PPARgamma expressed in CV1 cells by transactivation assay; type: functional, cell-based, CV-1
T7 sequence (P37238 whole entry): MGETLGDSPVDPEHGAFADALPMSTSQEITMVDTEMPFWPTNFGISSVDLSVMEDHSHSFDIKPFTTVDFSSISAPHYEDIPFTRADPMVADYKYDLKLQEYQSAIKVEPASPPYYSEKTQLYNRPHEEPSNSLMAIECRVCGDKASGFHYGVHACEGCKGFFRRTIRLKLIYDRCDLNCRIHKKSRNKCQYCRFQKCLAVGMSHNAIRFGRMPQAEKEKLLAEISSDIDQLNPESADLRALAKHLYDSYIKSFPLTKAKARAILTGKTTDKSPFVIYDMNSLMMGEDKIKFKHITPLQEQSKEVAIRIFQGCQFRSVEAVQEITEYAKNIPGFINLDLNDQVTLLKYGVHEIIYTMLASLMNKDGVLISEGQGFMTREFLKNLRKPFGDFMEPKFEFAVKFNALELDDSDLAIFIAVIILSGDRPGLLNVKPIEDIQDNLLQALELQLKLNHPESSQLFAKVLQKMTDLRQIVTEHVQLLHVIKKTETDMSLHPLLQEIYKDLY

[15] = Selectivity for mouse PPARalpha over human PPARalpha
[16] = system: Mus musculus; assay: Hypolipidemic effect on diabetic KK-Ay mouse assessed as reduction of plasma triglyceride level at 1 mg/kg/day, po after 4 days; type: functional; design: scale not given: the % may be the effect or the level left; summary of the method: as §2
[17] = molecular target: T8, Peroxisome proliferator-activated receptor gamma (Mus musculus) (UniProt P37238); assay: Agonist activity at mouse PPARgamma expressed in CV1 cells at 10 uM by transactivation assay; type: functional, cell-based; conditions: CV-1
T8 sequence (whole entry): T7 sequence (P37238 whole entry)

Structure (SMILES): Cc1ccc(-c2nc(CCCC[C@H]3CO[C@@](C)(C(=O)O)OC3)c(C)s2)cc1
EC50 [1]: 300 nM
Activity [2]: 25%
Activity [3]: 0%

Structure (SMILES): CC(C)(Oc1ccc(C(=O)c2ccc(Cl)cc2)cc1)C(=O)O [FENOFIBRIC ACID]
EC50 [1]: > 100000 nM
EC50 [4]: > 100000 nM
Activity [5]: -40%
Activity [6]: -25%
Activity [7]: -31%
Activity [8]: 17%

Structure (SMILES): CC(C)(Oc1ccc(CCNC(=O)c2ccc(Cl)cc2)cc1)C(=O)O [BEZAFIBRATE]
EC50 [9]: 3000 nM
EC50 [4]: 30000 nM

Structure (SMILES): Cc1ccccc1-c1nc(CCCC[C@H]2CO[C@@](C)(C(=O)O)OC2)c(C)o1
EC50 [1]: 300 nM
Activity [2]: 23%
Activity [3]: 5%

Structure (SMILES): Cc1oc(-c2ccccc2)nc1CCCC[C@H]1CO[C@@](C)(C(=O)O)OC1
EC50 [1]: 300 nM
EC50 [9]: 100000 nM
Activity [3]: 0%
EC50 [10]: 1000 nM
Activity [11]: -12%
Activity [12]: -29%
Activity [13]: 36%
Activity [17]: 11%
Activity [16]: -46%

Second part, led by results:

EC50 [1]: 30 nM
Activity [2]: 18%
Activity [3]: 20%
Structure (SMILES): COc1ccc(-c2nc(CCCC[C@H]3CO[C@@](C)(C(=O)O)OC3)c(C)o2)cc1

EC50 [1]: 30 nM
Activity [2]: 21%
Activity [3]: 9%
Structure (SMILES): Cc1oc(-c2ccc(Cl)cc2)nc1CCCC[C@H]1CO[C@@](C)(C(=O)O)OC1

EC50 [1]: 10 nM
Activity [2]: 45%
Activity [3]: 25%
EC50 [10]: 100 nM
EC50 [14]: 10000 nM
Selectivity ratio [15]: 10
Structure (SMILES): Cc1ccc(-c2nc(CCCC[C@H]3CO[C@@](C)(C(=O)O)OC3)c(C)o2)cc1F
Activity [11]: -12%
Activity [12]: -63%
Activity [13]: 21%
Activity [16]: -53%
